S1P3 agonist – activates the human S1P3 receptor; hit rate 0.1% among 60,000; AID 373; activation, % at 4.5 µM; S1P3 NFAT-BLA reporter cells, agonism, FRET ratio; relative to 1 µM S1P, basal subtracted;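 active means activation above the screen-wide mean plus 3 SD, cut at about 4.5% in these data, passing the limit was not always enough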
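Benchmarks: high control 1 µM S1P / System: stable CHO line with human S1P3, Gα16, NFAT-BLA reporter / Dosing: single compound concentration, 4.5 µM final / Timing: 4 h compound at 37 °C, 2 h substrate at RT / Measured by: FRET β-lactamase substrate fluorescence, excitation 405 nm, 460/535 nm emission ratio, background-subtracted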
M1 agonist – agonists of M1 muscarinic receptor | B-score at 10 µM | AID 626 | hit rate 3% among 64,000 | CHO-M1 cells, Fluo-4 calcium fluorescence, agonist mode; active compounds read high;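 active means fluorescence rise, raw or as B-score row- and column-corrected plate score, outside the 99.7% band of its plate's samples, either direction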
M1 antagonist – antagonists of rat M1 muscarinic receptor; AID 628; B-score at 10 µM; P08482; CHO-M1 cells, Fluo-4 calcium, ACh EC80 antagonist mode; active compounds read low; hit rate 3.4% among 64,000;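 active means calcium fluorescence response, raw or row-and-column corrected B-score, differing from the plate sample mean either way at a set confidence level, mostly lower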
D1 mod – D1 dopamine receptor (human) allosteric modulation | B-score at 10 µM | HEK293 D1, CRE-luciferase, dopamine EC30 potentiation; actives deviate in either direction | hit rate 5.9% among 58,000 | P21728;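 active means luminescence count or its row- and column-corrected plate score outside the 99.7% band of the plate's sample wells, on either side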
Target sequence (P21728 whole entry, looked up): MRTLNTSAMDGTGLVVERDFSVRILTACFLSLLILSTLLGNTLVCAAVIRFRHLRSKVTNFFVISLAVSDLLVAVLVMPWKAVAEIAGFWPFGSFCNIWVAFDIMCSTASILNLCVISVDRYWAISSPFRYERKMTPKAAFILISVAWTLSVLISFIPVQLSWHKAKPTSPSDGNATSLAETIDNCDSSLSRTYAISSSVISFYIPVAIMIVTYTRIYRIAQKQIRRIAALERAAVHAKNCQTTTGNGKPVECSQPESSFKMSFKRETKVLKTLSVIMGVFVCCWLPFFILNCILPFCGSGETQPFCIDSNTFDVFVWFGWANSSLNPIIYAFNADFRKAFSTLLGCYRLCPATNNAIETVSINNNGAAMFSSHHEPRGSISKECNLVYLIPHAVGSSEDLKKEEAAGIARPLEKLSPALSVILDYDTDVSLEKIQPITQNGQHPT
S1P1 ag pot – activates or potentiates agonism at human S1P1 receptor; P21453; S1P1 CRE-bla cells, forskolin, beta-lactamase FRET, potentiator mode; S1P1 agonist co-added at EC20, 2 nM; 100% = saturating reference agonist, 0% = basal; activation, % at 9.5 µM; hit rate 0.57% among 56,000;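 active means activation above a cutoff set at the mean activation of all tested compounds plus 3 SD, cut at about 54% in these data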;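 further: forskolin at 4 µM as EC80 and the EC20 agonist is SEW2871; 100% = SEW2871 at its EC100 plus forskolin at EC80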
* marks the source's active call; other numbers are inactive results; x = no result given. A selection: hits, their analogues and other compounds. The true share with any hit is near 11%.

SMILES | S1P3 agonist | M1 agonist | M1 antagonist | D1 mod | S1P1 ag pot
Nc1cc(OC(=O)c2cccs2)nn1S(=O)(=O)c1ccccc1 | -0.2 | x | x | -5.32* | -10.9
c1ccc(-c2noc(-c3cccc4ccccc34)n2)nc1 | -0.9 | -0.471 | 0.487 | -2.84* | x
CC1CCN(c2nc3ccccc3nc2C(C#N)C(=O)OC2CCCCC2)CC1 (centres undefined) | -0.6 | 3.18 | 1.49* | -0.443 | -0.8
O=C(CNS(=O)(=O)c1ccc(Br)s1)NCC1COc2ccccc2O1 (centres undefined) | -1.2 | -0.00714 | -0.304 | -0.458 | -5.5
CCCCSc1nc(C)c(CC(=O)O)c(=O)[nH]1 | -0.9 | 0.508 | 0.0806 | -0.0903 | 9.9
Cc1occc1C(=O)N1CCN(c2ccc(Cl)c(Cl)c2)CC1 | -1.3 | 1.28 | -0.504 | -0.119 | 69.3*
C=CCn1c(-c2cccs2)nc2nc3ccccc3nc21 | 0.1 | -0.641 | 0.0288 | 0.853 | -22.8
Cc1ccc2cc(CN(Cc3cccs3)C(=O)c3ccco3)c3nnnn3c2c1C | 0.1 | 1.7 | -0.307 | 3.67* | 0.2
CC(C)OC(=O)CSc1nnc(-c2cccnc2)n1N | -0.2 | -0.0576 | 0.749 | -0.879 | 7.5
COc1ccc(OC)c(C(=O)c2ccc(C(=O)N3CCCCC3)cc2)c1 | -3.4 | 0.401 | -1.08 | 0.195 | -19.2
C=CCn1c(=N)n(CC(=O)O)c2ccccc21 | -0.9 | 0.193 | 1.63 | -0.723 | 2.7
CCSc1nnc(NC(=O)c2cccc(OCc3c(C)noc3C)c2)s1 | x | 0.218 | -1.1 | -0.766 | x
Cc1onc(-c2ccccc2Cl)c1C(=O)NCc1ccccn1 | -0.6 | -0.0644 | -0.175 | 0.948 | x
N#CCCn1cc(/C=N/O)c(-c2ccc(-c3ccccc3)cc2)n1 | -1.2 | 0.626 | 0.382 | 0.314 | 16.1
O=S(=O)(Nc1ccc(S(=O)(=O)N2CCCCC2)cc1)c1ccc(Br)s1 | -0.6 | -1.77 | -0.301 | -0.895 | 21.4
C(=C\c1ccccc1)/CN1CCN(c2ncnc3c2oc2ccccc23)CC1 | x | 6.86* | -0.647 | -1.57 | x
COCCN1Cc2cccc(C(=O)Nc3ccc(S(=O)(=O)N4CCCCC4)cc3)c2C1=O | 0.4 | x | x | 6.76* | -3.0
COc1ccccc1N1CCN(C/C(C)=C/c2ccccc2)CC1 | -0.8 | -1.08 | -1.23 | -3.63* | -10.6
c1ccc2c(c1)CCN(c1nc3cc4c(cc3s1)OCCO4)C2 | 0.8 | 0.0405 | -0.382 | -6.09* | 7.7
O=C(NCCOc1ccccc1)c1ccc2c(c1)OCO2 | -0.8 | 0.00083 | -0.214 | -7.5* | -2.1
COC(=O)c1ccc(-n2nnnc2SCc2nn[nH]n2)cc1 | -0.9 | -0.39 | 0.281 | 0.398 | x
COC(=O)c1ccc(CSc2nccn2C)cc1 | -0.2 | 0 | -0.0827 | 0.121 | x
CC(=O)c1ccc(NC(=O)c2ccn[nH]2)cc1 | 0.3 | -1.05 | -0.0253 | -2.25* | -10.0
Cn1c(=O)c2c(-c3ccccc3)n(C3CCCCC3)cc2n(C)c1=O | 12.9* | 0.0795 | -0.176 | 4.27 | -7.9
C=C(C)c1nc(N)nc(N)n1 | 0.5 | -0.212 | -0.0317 | 0.0176 | -5.2
SMILES | S1P3 agonist | M1 agonist | M1 antagonist | D1 mod | S1P1 ag pot
Cc1sc2nc(CN(C(=O)c3cccs3)C3CCCC3)[nH]c(=O)c2c1C | -0.5 | 0.661 | 1.95* | 0.0955 | 5.6
CC12CCC(=O)N1c1ccccc1C(=O)N2c1ccccc1 (centres undefined) | -0.7 | 1.05 | 2.28* | -0.571 | -26.3
COc1ccc(/C(O)=C2/C(=O)C(=O)N(CCCN(C)C)C2c2ccco2)cc1Cl (centres undefined) | -3.7 | 35.2* | -0.727 | 0.241 | 4.5
O=C(c1ccc(=O)oc1)N1CCCc2ccccc21 | -0.5 | 0.0829 | -0.018 | 0.0549 | -3.3
CCC(CO)Nc1ncnc2c1cnn2-c1ccc(Cl)cc1 (centres undefined) | -1.1 | 1.5 | -0.714 | -5.72* | -0.3
COCCCNC(=O)c1cc2c(=O)n3cccc(C)c3nc2n(C(C)C)c1=N | 1.3 | 0.53 | -0.499 | 0.00241 | -13.7
O=C(C1CCC(CNc2c(N3CCCCC3)c(=O)c2=O)CC1)N1CCN(c2ccccn2)CC1 (centres undefined) | -1.1 | 0.061 | -0.123 | x | -30.5
CCCCS(=O)(=O)/C=C\C1C2C=CC(C2)C1S(=O)(=O)CCCC (centres undefined) | -1.1 | -0.018 | 0.216 | -0.216 | -17.3
CCn1cc(C(=O)Nc2nncs2)c(=O)c2cc(F)c(N3CCN(C(=O)c4ccco4)CC3)cc21 | -0.8 | 2.06 | -0.0143 | 0.775 | 9.5
CC(C)Cn1c2nc3ccccc3nc2c2c(=O)n(CCN3CCOCC3)cnc21 | -0.5 | -1.13 | -0.0478 | 4.79* | -0.3
CC(C)Nc1ncnc2c1cnn2-c1ccccc1 | 0.9 | -0.731 | 0.387 | -4.42* | -1.8
CCC(C)(C)n1nnnc1CN1CCN(c2nc3cc(OC)ccc3cc2C#N)CC1 | -0.8 | -1.23 | -0.145 | 0.623 | 28.7
CCN(CC)c1ccc2cc(C(=O)Nc3ccc(-n4cnnn4)c(OC)c3)c(=O)oc2c1 | 0.1 | 19.9* | -1.2 | 1.53 | 2.1
CC(NC(=O)Cc1cccs1)C(c1cccs1)N1CCOCC1 (centres undefined) | 0.7 | -0.323 | 1.67* | -0.774 | 7.3
CC(C)C(NC(=O)C1CCCCC1)C(=O)Nc1ccccn1 (centres undefined) | -0.1 | -0.761 | 0.0987 | 0.561 | -0.8
COc1ccc(C2NC3=C(CCC3)C3(C#N)C4(N=C(N)C23C#N)OCCO4)cc1 (centres undefined) | -0.3 | -0.0593 | 0.0309 | -3.54* | 0.9
CCCN1Cc2cccc(C(=O)Nc3ccc(OC)c(OC)c3)c2C1=O | -0.8 | -0.806 | -0.496 | 3.8* | -6.1
Cc1cc(C(F)(F)F)nn1CCCNC(=O)c1cnccn1 | -0.2 | -0.263 | -0.14 | -0.459 | -15.6
O=C(CCN1CCN(CCO)CC1)Nc1ccc(OCc2ccccc2)cc1 | -0.4 | -0.251 | -0.224 | 0.327 | -1.6
N#Cc1c(-c2ccccc2)nc(SCc2nc(N)nc(N3CCCCC3)n2)[nH]c1=O | 1.3 | 1.59 | 0.452 | -3.2* | -5.7
CC1CCN(c2nc3ccccc3nc2C(C#N)S(=O)(=O)c2ccccc2)CC1 (centres undefined) | x | 3.8* | 0.516 | x | x
O=C1CC(c2cccc(Cl)c2)CC(O)=C1C=NCCCO (centres undefined) | 0.3 | -0.435 | 0.337 | 0.499 | -5.5
Cc1c(C)n(Cc2ccccc2)c2ncnc(N)c12 | 0.2 | -2.32 | -0.182 | -2.84* | 28.9
Cc1cccn2c(=O)c3cc(C(=O)N4c5ccccc5CC4C)n(C)c3nc12 (centres undefined) | 0.7 | 0.036 | -0.324 | -4.83* | -33.4
S=C(N=Nc1ccccc1)NNc1ccccc1 | 0.0 | 1.78 | 2.7 | -0.345 | -17.0
Oc1c(C(c2ccccc2)N2CCc3ccccc3C2)sc2ncnn12 (centres undefined) | -0.5 | -0.941 | -0.315 | 0.0819 | -10.4
CC(C)(C)n1ncc2c(=O)n(CC(=O)N3CCN(c4ccccc4)CC3)cnc21 | 0.6 | -0.873 | -0.437 | 0.402 | -13.8
CCOc1cccc(NC(=O)c2ccc(S(=O)(=O)N3CCCC3)cc2)c1 | -0.8 | 0.355 | -0.499 | -0.605 | 3.8
